Measurements from publication PMC8791645 (Advanced therapeutics, 2021).
Like-named read-outs stand apart in the source and are kept apart here.

Experiments:
[1] = Drug release from PSMA-b-PS based NPs; type: physicochemical; details: for release half-life from NPs: PSMA-b-PS NPs, PBS pH 7.4, 37 °C
Outline: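 Loaded NPs dialysed (6–8 kDa MWCO) against phosphate-buffered saline, pH 7.4, 37 °C. Aliquots taken at 0, 1, 2, 4, 6, 8, 24, 48 and 72 h, with sink medium replaced at 2, 8, 24 and 48 h. Each aliquot mixed with an equal volume of methanol and analysed by C18 HPLC with 210 nm detection.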

M9-ENL1 cells = experiment: MTT cell viability assay with M9-ENL1 cells; type: cell-based
MV411 cells = experiment: alamarBlue cell viability; type: cell-based
[2] = Drug loading capacity in PSMA-b-PS NPs; type: physicochemical; details: mg drug loaded/mg NPs × 100, PSMA-b-PS NPs
Outline: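 Test compounds in chloroform (3 mg mL−1) stirred with aqueous NPs at 1:3 drug:NP weight ratio, left uncovered overnight to evaporate solvent (acetone in some runs). Insoluble drug removed by two 4000 rpm spins, and unloaded drug by 100 000 MWCO centrifugal filtration (2000 rpm, 10 min). Quantified by C18 reversed-phase HPLC at 210 nm against methanol standards. LC = mg drug loaded/mg NPs × 100.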

[3] = Serum stability of MCL analogs; type: in vitro ADME, mouse

With C=C1C(=O)O[C@H]2[C@H]1CCC(C)=C1CC[C@@](C)(O)[C@@H]12 [MCL, Micheliolide, reference compound] the “release half-life from NPs” value [1] was 19.8 min, the CC50 (M9-ENL1 cells; M9-ENL1, 24 h, read-out: LC50 M9-ENL1) was 15.4 ± 1.1 µM and the CC50 (MV411 cells; Homo sapiens, MV4-11, 24 h, read-out: LC50 MV-411) was 5.6 ± 2.8 µM. The “loading capacity (LC)” value [2] was “≈ 14%”.

Work on C=C1C(=O)O[C@H]2[C@H]1CCC(C)=C1[C@H](OC(=O)c3ccc(C(F)(F)F)cc3)C[C@@](C)(O)[C@@H]12 [MCL-13] yielded a CC50 (M9-ENL1 cells) of 1.8 ± 1 µM and a CC50 (MV411 cells) of 1.8 ± 0.7 µM.

With C=C1C(=O)O[C@H]2[C@H]1CCC(COC(=O)c1cc(C(F)(F)F)cc(C(F)(F)F)c1)=C1CC[C@@](C)(O)[C@@H]12 [MCL-19] the “release half-life from NPs” value [1] was 540 min, the “release rate from NPs” value ([1]; from 0–8 h) was 5.7 h⁻¹ and the CC50 (M9-ENL1 cells) was 4.1 ± 1.1 µM. For the same molecule, the CC50 (MV411 cells) was 1.7 ± 0.9 µM, the hydrolysis ([3]; free compound, 24 h incubation in both 50% and 100% serum) was 80–90% and the “degradation half-life in serum” value ([3]; free drug, 50% serum) was 18 min. For the same molecule, the intact compound ([3]; free drug, 50% serum, after 8 h of incubation) was 7 ± 2%.
